What was measured:
[1] = Half-life in rat plasma; format: ADME
[2] = tested on: MT4; experiment: Effective concentration required to inhibit cytopathicity of HIV-1(IIIB) in MT-4 cells; Not active; format: functional, cell-based, Homo sapiens
Method in brief: (§1)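 MT-4 cells resuspended at 6 × 10⁵ cells/mL and infected with HIV-1 IIIB or HIV-2 ROD at 100–300 CCID₅₀, with compound added at infection. Serial 5-fold dilutions were run in triplicate. After 5 days, viability was read by MTT reduction at 540 and 690 nm using the median OD of three wells. EC₅₀ is the concentration giving 50% protection from viral cytopathic effect.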

[3] = tested on: Human immunodeficiency virus 2; experiment: Effective concentration required to inhibit cytopathicity of HIV-2(ROD) in MT-4 cells.; format: functional, organism-based; conditions: mt4; method in brief: as §1
[4] = tested on: MT4; experiment: Evaluated for cytotoxicity in mock-infected MT-4 cells; format: functional; conditions: Homo sapiens
Method in brief: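 Exponentially growing MT-4 cells were resuspended at 6 × 10⁵ cells/mL in mock-infected wells alongside infected wells, with serial 5-fold compound dilutions run in triplicate. MTT viability was read after 5 days at 540 and 690 nm using the median OD of three wells. CC₅₀ is the concentration reducing OD₅₄₀ of mock-infected controls by 50%.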

[5] = tested on: Human immunodeficiency virus 1; experiment: Effective concentration required to inhibit cytopathicity of HIV-1(IIIB) in MT-4 cells; format: functional, organism-based; conditions: Human immunodeficiency virus 1, MT4; method in brief: as §1
[6] = tested on: MT4; experiment: Effective concentration required to inhibit cytopathicity of HIV-2(ROD) in MT-4 cells; format: functional, cell-based; conditions: Homo sapiens; method in brief: as §1
[7] = tested on: MT4; experiment: Evaluated for the ability to inhibit cytopathicity of HIV-1(IIIB) in MT-4 cells; format: functional, cell-based; conditions: Homo sapiens; method in brief: as §1

For `COC(=O)CCC/C=C(/c1ccc(OC)c(OC)c1)c1cc(C)c(OC)c(C(=O)OC)c1`, the half-life [1] was 19.2 min, the EC50 [2] was “Not Active” and the EC50 [3] was “Not Active”. For the same molecule, the CC50 [4] was 0.25 µM.

In the case of `CCCCCC=C(c1cc(Cl)c(OC)c(C(=S)OC)c1)c1cc(Cl)c(OC)c(C(=S)OC)c1`, the EC50 [2] is reported as “Not Active”, the EC50 [3] is reported as “Not Active” and the CC50 [4] is reported as 181 µM.

For `COC(=O)CCC/C=C(\c1cc(C)c(OC)c(C(=O)OC)c1)c1cc(Cl)c(OC)c(C(=O)OC)c1`, the half-life [1] was 9 min, the EC50 [5] was 0.8 µM and the EC50 [3] was “Not Active”. For the same molecule, the CC50 [4] was 19.1 µM.

For `CCCOC(=O)CCCC=C(c1cc(C)c(OC)c(C(=O)OC)c1)c1cc(C)c(OC)c(C(=O)OC)c1`, the half-life [1] was 5.2 min, the EC50 [5] was 3.5 µM and the EC50 [3] was “Not Active”. It also gave a CC50 [4] of 93.4 µM.

In the case of `COC(=O)CCCC=C(c1ccc(OC)c(OC)c1)c1ccc(OC)c(OC)c1`, the half-life [1] is reported as 0.9 min, the EC50 [2] is reported as “Not Active” and the EC50 [3] is reported as “Not Active”. The CC50 [4] was 7.4 µM.

Molecule `COC(=O)c1cc(C(=CCCCc2ccccc2)c2cc(Cl)c(OC)c(C(=O)OC)c2)cc(Cl)c1OC` has a half-life [1] of 76.6 min, an EC50 [5] of 13.2 µM and an EC50 [6] of 113 µM. It also gave a CC50 [4] greater than 230 µM.

With `COCCCCC=C(c1cc(Br)c(OC)c(C(=O)OC)c1)c1cc(Br)c(OC)c(C(=O)OC)c1` the half-life [1] was 35.1 min, the EC50 [3] was “Not Active” and the EC50 [7] was 2.8 µM. For the same molecule, the CC50 [4] was 28.6 µM.

For `CCCOC(=O)c1cc(C(=CCCCC(=O)OC)c2cc(C)c(OCCC)c(C(=O)OCCC)c2)cc(C)c1OCCC`, the EC50 [2] was “Not Active”, the EC50 [3] was “Not Active” and the CC50 [4] was greater than 209 µM.

For `COC(=S)CCCC=C(c1cc(Cl)c(OC)c(C(=S)OC)c1)c1cc(Cl)c(OC)c(C(=S)OC)c1`, the EC50 [5] was 35.4 µM, the EC50 [3] was “Not Active” and the CC50 [4] was greater than 218 µM.

For `COC(=O)CCCC=C(c1cc(Cl)c(OC)c(C(=O)SC)c1)c1cc(Cl)c(OC)c(C(=O)SC)c1`, the half-life [1] was 55.3 min, the EC50 [5] was 1.8 µM and the EC50 [3] was “Not Active”. The CC50 [4] was greater than 224 µM.

In the case of `COC(=O)CCCC=C(c1cc(Br)c(OC)c(C(=O)OC)c1)c1cc(Br)c(OC)c(C(=O)OC)c1`, the half-life [1] is reported as 6.2 min, the EC50 [5] is reported as 0.3 µM and the EC50 [3] is reported as “Not Active”. It also gave a CC50 [4] of 91 µM.

In the case of `C#CCCCC=C(c1cc(Cl)c(OC)c(C(=O)OC)c1)c1cc(Cl)c(OC)c(C(=O)OC)c1`, the half-life [1] is reported as 20.6 min, the EC50 [5] is reported as 1.1 µM and the EC50 [3] is reported as “Not Active”. It also gave a CC50 [4] of 143 µM.

In the case of `COC(=O)CCCC=C(c1ccc(OC)cc1OC)c1ccc(OC)cc1OC`, the half-life [1] is reported as 2.6 min, the EC50 [2] is reported as “Not Active” and the EC50 [3] is reported as “Not Active”. The CC50 [4] was 5.9 µM.

With `CCCCCC=C(c1cc(Cl)c(OC)c(C(C)=O)c1)c1cc(Cl)c(OC)c(C(C)=O)c1` the EC50 [2] was “Not Active”, the EC50 [3] was “Not Active” and the CC50 [4] was 47.1 µM.

In the case of `C=CCCCC=C(c1cc(Br)c(OC)c(C(=O)OC)c1)c1cc(Br)c(OC)c(C(=O)OC)c1`, the half-life [1] is reported as 58.5 min, the EC50 [5] is reported as 3 µM and the EC50 [3] is reported as “Not Active”. The CC50 [4] was 62.3 µM.

With `CCCOc1c(C)cc(C(=CCCCC(=O)OC)c2cc(C)c(OCCC)c(C(=O)OC)c2)cc1C(=O)OC` the EC50 [2] was “Not Active”, the EC50 [3] was “Not Active” and the CC50 [4] was greater than 231 µM.

For `CCOc1c(C)cc(C(=CCCCC(=O)OC)c2cc(C)c(OCC)c(C(=O)OC)c2)cc1C(=O)OC`, the half-life [1] was 9 min, the EC50 [5] was 3.7 µM and the EC50 [3] was “Not Active”. It also gave a CC50 [4] of 73 µM.

Molecule `COC(=O)c1cc(C(=CCCCc2ccccc2)c2cc(Br)c(OC)c(C(=O)OC)c2)cc(Br)c1OC` has a half-life [1] of 55 min, an EC50 [5] of 2.6 µM and an EC50 [6] of 29.3 µM. It also gave a CC50 [4] greater than 198 µM.

Work on `C=CCCCC=C(c1cc(Cl)c(OC)c(C(=O)OC)c1)c1cc(Cl)c(OC)c(C(=O)OC)c1` yielded a half-life [1] of 39.3 min, an EC50 [5] of 3.7 µM and an EC50 [6] of 26.4 µM. It also gave a CC50 [4] greater than 253 µM.

For `COc1c(Cl)cc(C(=CCCCCO)c2cc(Cl)c(OC)c(CO)c2)cc1CO`, the EC50 [2] was “Not Active”, the EC50 [3] was “Not Active” and the CC50 [4] was 30.7 µM.

With `COC(=O)CCCC=C(c1cc(C#N)c(OC)c(C(=O)OC)c1)c1cc(C#N)c(OC)c(C(=O)OC)c1` the half-life [1] was 12.4 min, the EC50 [5] was 0.8 µM and the EC50 [3] was “Not Active”. For the same molecule, the CC50 [4] was greater than 247 µM.

`COC(=O)CCCC=C(c1cc(Cl)c(OC)c(C(=O)OC)c1)c1cc(Cl)c(OC)c(C(=O)OC)c1` showed a half-life [1] of 5.8 min, an EC50 [5] of 0.6 µM and an EC50 [6] of 25 µM. The CC50 [4] was 160 µM.

With `COC(=O)CCC/C=C(\c1ccc(OC)c(OC)c1)c1cc(Cl)c(OC)c(C(=O)OC)c1` the EC50 [2] was “Not Active”, the EC50 [3] was “Not Active” and the CC50 [4] was 8.7 µM.

For `CCCOC(=O)CCCC=C(c1cc(Br)c(OC)c(C(=O)OC)c1)c1cc(Br)c(OC)c(C(=O)OC)c1`, the half-life [1] was 3.4 min, the EC50 [5] was 2.2 µM and the EC50 [3] was “Not Active”. The CC50 [4] was 114 µM.

In the case of `CCOC(=O)c1cc(C(=CCCCC(=O)OC)c2cc(C)c(OCC)c(C(=O)OCC)c2)cc(C)c1OCC`, the half-life [1] is reported as 37.7 min, the EC50 [5] is reported as 14.1 µM and the EC50 [3] is reported as “Not Active”. It also gave a CC50 [4] greater than 231 µM.

With `COC(=O)c1cc(C(=CCCCC(=O)OC(C)C)c2cc(Br)c(OC)c(C(=O)OC)c2)cc(Br)c1OC` the half-life [1] was 5.7 min, the EC50 [5] was 2.7 µM and the EC50 [3] was “Not Active”. The CC50 [4] was 35.3 µM.

With `COC(=O)c1cc(C(=CCCCC(=O)OC(C)C)c2cc(C)c(OC)c(C(=O)OC)c2)cc(C)c1OC` the half-life [1] was 1.7 min, the EC50 [5] was 3.5 µM and the EC50 [3] was “Not Active”. For the same molecule, the CC50 [4] was 59.5 µM.

With `COCCCCC=C(c1cc(Cl)c(OC)c(COC)c1)c1cc(Cl)c(OC)c(COC)c1` the EC50 [2] was “Not Active”, the EC50 [3] was “Not Active” and the CC50 [4] was 34 µM.

With `COC(=O)CCCC(CCCC(=O)OC)=C(c1cc(Br)c(OC)c(C(=O)OC)c1)c1cc(Br)c(OC)c(C(=O)OC)c1` the EC50 [2] was “Not Active”, the EC50 [3] was “Not Active” and the CC50 [4] was 78.1 µM.

In the case of `C#CCCCC=C(c1cc(Br)c(OC)c(C(=O)OC)c1)c1cc(Br)c(OC)c(C(=O)OC)c1`, the half-life [1] is reported as 18.9 min, the EC50 [5] is reported as 0.7 µM and the EC50 [3] is reported as “Not Active”. The CC50 [4] was 57.8 µM.

With `CCCOC(=O)CCCC=C(c1cc(Cl)c(OC)c(C(=O)OC)c1)c1cc(Cl)c(OC)c(C(=O)OC)c1` the half-life [1] was 7.4 min, the EC50 [5] was 3.1 µM and the EC50 [3] was “Not Active”. The CC50 [4] was 159 µM.

For `COC(=O)CCCC=C(c1cc(C)c(OC)c(C(=O)OC)c1)c1cc(C)c(OC)c(C(=O)OC)c1`, the half-life [1] was 42.9 min, the EC50 [5] was 1 µM and the EC50 [3] was “Not Active”. For the same molecule, the CC50 [4] was 6.1 µM.

— ChEMBL document CHEMBL1137077, “Design, synthesis, anti-HIV activities, and metabolic stabilities of alkenyldiarylmethane (ADAM) non-nucleoside reverse transcriptase inhibitors” (J Med Chem, 2004)
